Active and inactive are the calls of the source. No cut-off for these calls is given here.
What was measured:
A-375 = assay: Cytotoxicity in human A375 cells assessed as reduction in cell viability incubated for 48 hrs by MTT assay; format: functional, cell-based; conditions: A-375, 48 h
In short: (§1)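 Cells grown at 37°C, 5% CO₂ (HepG2, OVCAR-3, Caov-3 in DMEM + 10% FBS; A549, HeLa, A375, MCF-7 in RPMI 1640 + 10% FBS). Seeded at 4-5×10³/well in triplicate, adhered overnight, exposed to 0.03–300 μM (DMSO <0.1%) for 48 h. MTT added for 4 h, formazan dissolved in DMSO, absorbance read. IC50 from dose–response curves, mean ± SD of at least three independent experiments.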

HepG2 [1] = assay: Inhibition of mitotic exit in human HepG2 cells assessed as increase in nuclear phosphohistone H3 levels at 0.03 to 0.3 uM incubated for 48 hrs by Western blot analysis relative to control; format: functional, cell-based
HepG2 [2] = assay: Induction of apoptosis in human HepG2 cells assessed as viable cells level at 0.3 uM incubated for 24 hrs by Annexin V-FITC/PI staining based flow cytometry (reference value: 89.38%); format: functional
[3] = molecular target: Cell division cycle protein 20 homolog (Homo sapiens, UniProt Q12834); assay: Binding affinity to CDC20 (unknown origin) by SPR analysis
Sequence of Cell division cycle protein 20 homolog (Q12834 whole entry): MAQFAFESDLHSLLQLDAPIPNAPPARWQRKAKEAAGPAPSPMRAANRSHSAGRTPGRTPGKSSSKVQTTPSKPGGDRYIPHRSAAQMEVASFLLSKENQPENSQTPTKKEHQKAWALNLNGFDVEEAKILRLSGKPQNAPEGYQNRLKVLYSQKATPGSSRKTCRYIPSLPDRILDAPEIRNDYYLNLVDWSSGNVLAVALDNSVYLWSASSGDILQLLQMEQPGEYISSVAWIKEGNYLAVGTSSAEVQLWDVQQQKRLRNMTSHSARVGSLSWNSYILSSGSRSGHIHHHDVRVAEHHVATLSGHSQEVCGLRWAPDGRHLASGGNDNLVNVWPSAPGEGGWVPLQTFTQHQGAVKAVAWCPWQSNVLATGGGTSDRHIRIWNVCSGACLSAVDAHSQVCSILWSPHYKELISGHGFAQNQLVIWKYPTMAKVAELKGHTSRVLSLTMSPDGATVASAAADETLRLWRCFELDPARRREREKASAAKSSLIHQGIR
In short: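 Recombinant human Cdc20 (>95% pure) coupled by EDC/NHS to an acid-coupling chip; PBS pH 7.4 running buffer. Compounds injected as a gradient dilution series starting at 200 μM, 120-140 s association, 160 s dissociation. Steady-state values plotted against concentration; K_D from a one-to-one / single-site model.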

HepG2 [4] = assay: Cytotoxicity in human HepG2 cells assessed as reduction in cell viability incubated for 48 hrs by MTT assay; format: functional, cell-based; conditions: HepG2, 48 h; in short: as §1
Tubulin (Homo sapiens) [5] = molecular target: T1, Tubulin (Homo sapiens) (UniProt P68371+Q9H4B7+P0DPH7+P68366+Q13509+Q71U36+P04350+Q3ZCM7+P07437+P68363+Q9BQE3+Q6PEY2+Q13885+Q9BVA1+Q9BUF5); assay: Inhibition of tubulin polymerization in human HepG2 cells assessed as disruption of microtubule organization in cytosol at 0.3 uM incubated for 48 hrs by immunofluorescent staining; format: cell-based
In short: (§2)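 HepG2 treated 48 h (vehicle 0.1% DMSO; 0.3 μM paclitaxel reference). Fixed in formaldehyde, permeabilized with Triton X-100, BSA-blocked, anti-α-tubulin overnight at 4°C, fluorescent secondary, DAPI counterstain; imaged for microtubule network and chromosome morphology.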

A549 = assay: Cytotoxicity in human A549 cells assessed as reduction in cell viability incubated for 48 hrs by MTT assay; format: functional, cell-based; conditions: A549, 48 h; in short: as §1
HeLa = assay: Cytotoxicity in human HeLa cells assessed as reduction in cell viability incubated for 48 hrs by MTT assay; format: functional, cell-based; in short: as §1
Tubulin (Sus scrofa) = Tubulin (Sus scrofa) (UniProt P02554+P02550); assay: Inhibition of porcine brain tubulin polymerization assessed as reduction in rate and extent of tubulin assembly measured at 37 degC every 30 secs for 60 mins by fluorescence based assay
Sequence of Tubulin (Sus scrofa) (P02550 whole entry, looked up): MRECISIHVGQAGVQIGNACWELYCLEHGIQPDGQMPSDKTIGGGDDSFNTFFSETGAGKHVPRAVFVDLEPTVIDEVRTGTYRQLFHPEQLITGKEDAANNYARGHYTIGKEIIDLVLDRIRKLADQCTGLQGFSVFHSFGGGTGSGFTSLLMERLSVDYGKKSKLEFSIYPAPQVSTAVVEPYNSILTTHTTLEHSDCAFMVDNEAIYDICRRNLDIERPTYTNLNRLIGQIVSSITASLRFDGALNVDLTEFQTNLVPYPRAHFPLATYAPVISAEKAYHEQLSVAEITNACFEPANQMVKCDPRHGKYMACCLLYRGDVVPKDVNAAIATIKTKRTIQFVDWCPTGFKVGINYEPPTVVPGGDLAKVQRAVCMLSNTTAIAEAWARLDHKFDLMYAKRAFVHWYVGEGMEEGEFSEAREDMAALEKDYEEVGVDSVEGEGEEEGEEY
Sequence of Tubulin (Sus scrofa) (P02554 whole entry, looked up): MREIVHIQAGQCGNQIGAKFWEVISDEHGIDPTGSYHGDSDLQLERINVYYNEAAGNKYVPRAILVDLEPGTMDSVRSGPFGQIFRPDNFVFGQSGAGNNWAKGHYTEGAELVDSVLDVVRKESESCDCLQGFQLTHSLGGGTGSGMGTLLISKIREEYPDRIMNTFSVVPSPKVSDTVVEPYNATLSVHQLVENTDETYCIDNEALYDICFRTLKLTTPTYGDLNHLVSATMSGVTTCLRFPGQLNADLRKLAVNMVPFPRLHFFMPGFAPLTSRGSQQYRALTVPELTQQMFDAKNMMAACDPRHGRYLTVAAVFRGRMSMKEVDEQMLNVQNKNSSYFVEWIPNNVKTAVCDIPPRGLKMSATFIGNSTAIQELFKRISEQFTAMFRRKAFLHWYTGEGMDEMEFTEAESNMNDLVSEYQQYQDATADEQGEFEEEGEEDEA

HepG2 [6] = assay: Induction of apoptosis in human HepG2 cells assessed as late apoptotic cells level at 0.3 uM incubated for 24 hrs by Annexin V-FITC/PI staining based flow cytometry (reference value: 5.12%); format: functional
OVCAR-3 = assay: Cytotoxicity in human OVCAR3 cells assessed as reduction in cell viability incubated for 48 hrs by MTT assay; format: functional, cell-based; conditions: OVCAR-3, 48 h; in short: as §1
HepG2 [7] = assay: Induction of apoptosis in human HepG2 cells assessed as necrotic cells level at 0.3 uM incubated for 24 hrs by Annexin V-FITC/PI staining based flow cytometry (reference value: 1.48%); format: functional
MCF7 = assay: Cytotoxicity in human MCF7 cells assessed as reduction in cell viability incubated for 48 hrs by MTT assay; format: functional, cell-based; conditions: MCF7, 48 h; in short: as §1
HepG2 [8] = assay: Induction of apoptosis in human HepG2 cells assessed as increase in cleaved PARP level at 0.03 to 0.3 uM incubated for 48 hrs by Western blot analysis; format: functional, cell-based
In short: (§3)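 HepG2 cells treated 48 h. Lysates in RIPA buffer with protease/phosphatase inhibitors; 25 μg protein run on SDS-PAGE, transferred to PVDF, blocked in 5% milk/TBST, primary antibodies overnight at 4°C (caspase-3, cleaved caspase-3, cleaved PARP), HRP secondary 1 h at room temperature, ECL detection; densitometry quantified.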

HepG2 [9] = assay: Inhibition of cell invasion in human HepG2 cells assessed as retardation of cell penetration through matrigel-coated membranes at 0.3 uM incubated for 48 hrs; format: functional, cell-based
In short: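 HepG2 cells treated with compound or DMSO seeded in upper Transwell chamber in serum-free medium with Matrigel; complete medium in lower chamber. After 48 h at 37°C, 5% CO₂, invaded cells crystal-violet stained and photographed.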

Tubulin (Homo sapiens) [10] = molecular target: T1, Tubulin (Homo sapiens); assay: Inhibition of tubulin polymerization in human HepG2 cells assessed as condensed chromosome formation at 0.3 uM incubated for 48 hrs by immunofluorescent staining; format: cell-based; in short: as §2
HepG2 [11] = assay: Inhibition of mitotic exit in human HepG2 cells assessed as increase in nuclear phosphohistone H3 levels incubated for 48 hrs by immunofluorescence assay; format: functional, cell-based
In short: (§4)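 HepG2 seeded at 4×10³/well, overnight adhesion, treated 48 h. Fixed 15 min in 4% formaldehyde, permeabilized with Triton X-100, BSA-blocked, anti-phospho-histone H3 (Ser10) at 4°C overnight, fluorescent anti-rabbit secondary, DAPI counterstain. Fluorescence read relative to DMSO control; PHH3-positive cells counted in random fields as % of total. At least two experiments.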

HepG2 [12] = assay: Inhibition of cell migration in human HepG2 cells incubated for 48 hrs by wound healing assay; format: functional, cell-based
In short: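 HepG2 seeded at 15×10⁴/well in triplicate overnight. Confluent monolayers scratched with a pipette tip, PBS-washed, medium with 0.3 μM compound added. Wounds photographed at 0, 24, 48, 72 h; wound area measured by image analysis. At least two separate experiments.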

HepG2 [13] = assay: Induction of apoptosis in human HepG2 cells assessed as increase in cleaved caspase-3 level at 0.03 to 0.3 uM incubated for 48 hrs by Western blot analysis; format: functional, cell-based; in short: as §3
HepG2 [14] = assay: Inhibition of mitotic exit in human HepG2 cells assessed as increase in nuclear phosphohistone H3 levels at 100 uM incubated for 48 hrs by immunofluorescence assay relative to control; format: functional; parameters: scale not given: the % may be the effect or the level left; in short: as §4
Caov-3 cell line = assay: Cytotoxicity in human Caov3 cells assessed as reduction in cell viability incubated for 48 hrs by MTT assay; format: functional, cell-based; conditions: Caov-3, 48 h; in short: as §1
HepG2 [15] = assay: Induction of apoptosis in human HepG2 cells assessed as early apoptotic cells level at 0.3 uM incubated for 24 hrs by Annexin V-FITC/PI staining based flow cytometry (reference value: 4.02%); format: functional

In the case of `Nc1nc(F)nc2c1ncn2C(NC(=O)OCCN1CCOCC1)C(Cl)(Cl)Cl` (configuration not stated), the IC50 (A-375) is reported as 0.7 µM, the Activity (HepG2 [1]) is reported as “Active” and the Activity (HepG2 [2]) is reported as 57.7%. The Kd [3] was 119 µM, the IC50 (HepG2 [4]) was 0.6 µM and the inhibition (Tubulin (Homo sapiens) [5]) was “Active”. The IC50 (A549) was 1.5 µM, the IC50 (HeLa) was 0.3 µM and the inhibition (Tubulin (Sus scrofa)) was “Dose-dependent effect”. It also gave an Activity (HepG2 [6]) of 4.71%, an IC50 (OVCAR-3) of 1.7 µM and an Activity (HepG2 [7]) of 0.24%. The IC50 (MCF7) was 0.2 µM, the Activity (HepG2 [8]) was “Active” and the inhibition (HepG2 [9]) was “Active”. For the same compound, the inhibition (Tubulin (Homo sapiens) [10]) was “Active”, the Activity (HepG2 [11]) was “Dose-dependent effect” and the inhibition (HepG2 [12]) was “Dose-dependent effect”. For the same compound, the Activity (HepG2 [13]) was “Active”, the Activity (HepG2 [14]) was 10% and the IC50 (Caov-3 cell line) was 1.5 µM. For the same compound, the Activity (HepG2 [15]) was 37.35%.

Reference: ChEMBL document CHEMBL4402600, “Discovery of a Dual Tubulin Polymerization and Cell Division Cycle 20 Homologue Inhibitor via Structural Modification on Apcin” (J Med Chem, 2020)
